Compound activity: PubChem, several laboratories
Yeast growth inh = reduces growth of yeast BB579 in restrictive medium; S. cerevisiae BB579 growth, OD615, 48 h; inhibition, % at 10 µM; 0.51% of 140,000 active; AID 804;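 active = inhibition above a set limit, 3 SD over the mean compound inhibition, cut at about 44% in these data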
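Test system: S. cerevisiae DeaD strain BB579 yeast; Medium: restrictive CSMM-D medium; Compound: one dose, 10 µM compound with 0.25% DMSO; Incubation: 4 h cell preincubation, 48 h compound exposure, 30 °C humidified; Signal: OD at 615 nm; Benchmarks: amphotericin B at 10 µg/mL as positive control.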
Insulin prom inh = TRM-6 insulin promoter activity inhibition. TRM-6 cells, insulin promoter-eGFP reporter, imaging; reporter expression induced with tamoxifen. inhibition, % at 2 µM. 0.9% of 130,000 active. AID 1273;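 active = inhibition above the mean plus 3 SD, with well images judged a real hit on visual review, cut at about 60% in these data, passing the limit was not always enough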
RAM network inh = inhibitors of the yeast RAM network; S. cerevisiae dse1pr::URA3 reporter, 5-FOA growth OD615, 2 d; analog-sensitive cbk1-as2 kinase mutant strain; inhibition, % at 50 µM; 1.8% of 190,000 active; AID 868;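 active = inhibition above a set limit, 3 SD over mean compound inhibition, cut at about 8.4% in these data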;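 note: 0% = DMSO-only wells with no growth and 100% = 10 µM 1-NA-PP1 full growth; inhibition rescues growth on 5-FOA so higher OD means more RAM inhibition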
Yeast lifespan up = extends the lifespan of yeast. S. cerevisiae growth with nicotinamide, OD615; deaD strain in restrictive glucose medium. AID 775. inhibition of the nicotinamide effect, % at 10 µM. 0.68% of 130,000 active;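 active = inhibition above a set limit, placed 3 SD over the median of all compounds, cut at about 26% in these data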;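 note: 0% = nicotinamide-treated wells and 100% = cells grown without nicotinamide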
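Test system – modified budding yeast, DeaD strain · Compound – single dose 10 µM compound, 0.25% DMSO · Times – culture preincubation 4 h, compound exposure 48 h, both 30 °C · Detection – optical density (absorbance) at 615 nm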
HMGR II inh = E. faecalis class II HMG-CoA reductase inhibition; purified E. faecalis HMGR, NADPH absorbance 340 nm kinetic; 0.41% of 190,000 active; inhibition, % at 10 µM;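 active = inhibition above a set limit, the median over all tested compounds plus 3 SD, cut at about 9.5% in these data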;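 note: enzyme runs in reverse so mevalonate oxidation gives rising NADPH absorbance; 0% = complete reaction with DMSO and 100% = background rate lacking mevalonate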
Active calls of the source: *; . = no result shown. An excerpt weighted towards active compounds, which were near 3.7% of everything screened.

SMILES | Yeast growth inh | Insulin prom inh | RAM network inh | Yeast lifespan up | HMGR II inh
O=C(c1ccc(C(F)(F)F)cc1)N1CCC(=O)N(C(COCc2ccc(Cl)cc2)Cc2ccccc2)CC1 (stereo not given) | -45 | -20 | 9.8* | 11 | -5
CCN(CC)C(=O)c1ccc2c3c(cccc13)C(=O)N(CCc1ccc(OC)c(OC)c1)C2=O | -29 | -19 | 3 | 3 | -14
CCOC(=O)C1=C(COc2ccc(F)cc2Cl)NC(=O)NC1c1cc(C)ccc1C (stereo not given) | -38 | . | 4 | -5 | 24*
Clc1cccc(Cl)c1CSc1nnc2ccccn12 | 21 | . | 0 | -3 | -4
COc1ccccc1-c1nc(C#N)c(N2CCN(c3cccc(Cl)c3)CC2)o1 | -5 | 43 | 3 | -16 | 4
CN(c1ccccc1)c1ccc(/C=C/[N+](=O)[O-])cc1 | 100* | . | 6 | -11 | 0
CNC(=S)NNC(=O)c1sc2cc(C(F)(F)F)cnc2c1-c1ccccn1 | . | -9 | 8.6* | . | 5
CC(=O)N1CC2(C)CN(C(C)=O)CC(C)(C1)C2 | -13 | 31 | 2 | -9 | 22*
Cc1ccc(C(=O)Nc2ccc3c(c2)CCC3)o1 | -1 | 16 | 0 | -15 | -6
Cc1ccc(N2C(=O)C3C(C2=O)N2C(c4cccs4)C4C(=O)N(c5ccc(C)cc5)C(=O)C4N2C3c2cccs2)cc1 (stereo not given) | -11 | . | 8.6* | 1 | -8
c1ccc2nc3ccccc3nc2c1 | 60* | -68 | 0 | -8 | -8
CC1CN(C(=O)C2(C)CC2(Br)Br)CC(C)O1 (stereo not given) | -14 | 22 | 1 | 6 | -4
CC1=CC(C)C2(COC(=O)Nc3ccccc3)COC(C)C1C2C (stereo not given) | . | -36 | 3 | . | -2
CCc1cc2c(SCC(=O)c3ccc(C)cc3)ncnc2s1 | -43 | -87 | 9.9* | . | 0
Cc1ccc2nc(NC(=O)CSc3nnc(C)c(=O)n3N)sc2c1 | -28 | 25 | 8.9* | 1 | 0
C/C(=N\OCC(=O)Nc1ccc2c(c1)OCCO2)c1ccc2c(c1)OCCO2 | 0 | . | 2 | -5 | 2
CCN(CC)C(=O)CCSc1nnc(-c2ccco2)o1 | . | . | 0 | . | -1
CCOC(=O)c1nnn(-c2nonc2N)c1-c1ccc(OCC)cc1 | 3 | 0 | 0 | 5 | -8
Cc1cccn2cc(-c3ccc(S(=O)(=O)N4CCCCC4)cc3)nc12 | . | -41 | 1 | . | 10*
COc1cc(Cl)ccc1NC(=O)COc1ccccc1C(=O)N1CCN(c2ccc(O)cc2)CC1 | -39 | 79* | 5 | -21 | 0
Cc1cccc(N(C(=O)CNC(=O)c2ccco2)C(C(=O)NCC2CCCO2)c2ccccc2)c1 (stereo not given) | . | . | 0 | . | -2
CC(C)(C)N/N=C/c1cc(Cl)cc([N+](=O)[O-])c1O | 92* | 8 | -1 | -8 | -1
CN(C)CCCC(=O)c1ccc2c(c1)OCO2 | -12 | -60 | 3 | -5 | -8
COC(=O)CN(C(=O)CSc1nnc(-c2cccc(OC)c2)o1)c1ccc(OC)cc1 | -72 | 45 | 11* | 9 | 4
CN(C)c1ccnc2sc3c(NCC(O)CO)ncnc3c12 (stereo not given) | -12 | -6 | 0 | 2 | -2
SMILES | Yeast growth inh | Insulin prom inh | RAM network inh | Yeast lifespan up | HMGR II inh
Cc1nc(-c2ccccc2)sc1C(=O)O | . | . | 0 | . | 5
Cc1cc(N2C(=O)CC(Cc3ccc(Cl)cc3)C2=O)no1 (stereo not given) | -29 | -14 | 2 | -3 | -1
COc1ccccc1OCCNc1nc2c(c(=O)n(C)c(=O)n2C)n1C | -18 | 33 | 5 | . | 4
CC1(C)CC(=O)C(=Cc2cn(CCC#N)nc2-c2ccc(Cl)cc2)C(=O)C1 | -51 | . | 3 | 39* | 1
CSC1=NCCN1S(=O)(=O)c1ccc(C)cc1 | . | 79* | 1 | . | -3
Cn1c(=O)c2[nH]c(-c3ccccc3Cl)c(O)c2n(C)c1=O | -7 | 64* | 0 | -9 | -2
COc1ccccc1OCCn1cc(C(=O)c2ccco2)c2ccccc21 | -9 | -75 | 8.8* | -23 | 4
CCN1C(=O)C(CC(=O)Nc2ccc(OC)cc2)N(CCCN2CCN(c3ccc(F)cc3)CC2)C1=S (stereo not given) | . | -50 | 1 | . | -3
COc1cc(/C=C2\SC(=O)N(CCN)C2=O)ccc1OS(=O)(=O)c1cc(C)ccc1C | . | . | 8.5* | . | -3
COC(=O)c1c(-c2ccc(F)cc2)csc1NC(=O)C1CCCO1 (stereo not given) | . | . | 0 | . | -3
Cc1nc2ccc(S(=O)(=O)NCC(=O)N(C)Cc3ccccc3)cc2s1 | . | -29 | 2 | . | 1
FC(F)(F)c1cc(-c2ccco2)nc(-n2nc(C(F)(F)F)cc2C2CC2)n1 | -9 | -7 | 9.1* | -19 | 0
Clc1ccc(-c2cnc(Oc3ccccc3)nc2)cc1 | -23 | 8 | 2 | -11 | -3
